Laboratory results as given in PMC6153967 (CNS Drugs, 2018).
“And” between values parts separate entries of the source, which are not always exact repeats. Equal values may be shown once. Read-outs that look alike come from different tables or passages of the source. Values belong to the compound of their own block, whether it stands above or below them.

What was measured:
[1] = Oral and intravenous pharmacokinetics in Sprague Dawley rats; assay type: in vivo; conditions: male, rat, plasma, 10 mg/kg; for Vd: intravenous 10 mg/kg
In short: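 Fasted male Sprague Dawley rats, n = 3 per group, received test compound in saline orally by gavage (30 mg/kg) or as an IV bolus (10 mg/kg). Serial blood was drawn at 0.25, 0.5, 1, 2, 4, 8 and 24 h into K2EDTA and centrifuged to plasma. Plasma was stored at –80 °C and assayed by LC–MS/MS. Parameters were calculated from mean concentration–time curves.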

[2] = assay type: in vivo, human; conditions: tramiprosate 150 mg BID, week 78
In short: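 Retrospective lumbar CSF from six patients with AD in the phase III trial, sampled at week 78 of dosing. The metabolite was quantified by a validated LC–MS/MS method in a separate bioanalytical laboratory.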

[3] = ref Alzheon, data on file, cited from earlier work
[4] = target: Recombinant human Aβ42 peptide (Homo sapiens, UniProt P05067); test: IMS–MS anti-Aβ42 oligomer activity; assay type: biochemical; conditions: for Inhibition of Aβ42 oligomer formation (in words): 1000:1, 24 h in vitro
In short: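 Recombinant human Aβ42 was reconstituted in LC–MS-grade water as a 5 mg/ml stock and diluted to 22 pmol/µl final. Test compound in water was diluted to […] and 22,000 pmol/µl solutions for 100- and 1000-fold molar excess. Mixtures were incubated at room temperature for 0, 4 and 24 h. Samples were analysed by direct infusion on a traveling-wave IMS Q-TOF: positive sensitivity mode, m/z 500–4000, with drift times used to resolve monomer and oligomers.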

[5] = Brain penetration after single oral dose in Sprague Dawley rats; assay type: in vivo, male Sprague Dawley rats; conditions: oral 30 mg/kg
In short: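 Fasted male Sprague Dawley rats received test compound in saline by oral gavage at 30 mg/kg. Terminal plasma, CSF and brain were taken at 1, 2, 6 and 24 h, three rats per time point. Brains were perfused to remove blood before processing. All matrices were assayed by LC–MS/MS. AUC ratios were derived from mean concentration–time curves.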

[6] = assay type: in vivo, human; conditions: drug-naïve
In short: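 CSF came from 64 untreated patients with cognitive deficits (MMSE 15–30). Sampling: lumbar puncture at L3–L5, supine, atraumatic needle, 8–11 a.m. Spun 5 min at 2000 rpm at room temperature, aliquoted into polypropylene, stored at –80 °C. Samples were derivatized with EDC/TFEA for 30 min at room temperature and centrifuged. The supernatant went to LC–MS/MS. Identity was set by retention time and two transition ions against reference standard. LOQ 0.1 ng/ml; range 0.1–1000 ng/ml.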

[7] = cited from earlier work
[8] = tramiprosate phase III NA trial; cited from earlier work
[9] = both phase III trials, subjects receiving active drug; cited from earlier work

Chain of Recombinant human Aβ42 peptide (P05067 672-713): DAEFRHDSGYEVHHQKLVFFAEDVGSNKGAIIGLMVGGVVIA

- clearance [1]: 45 mL/min/kg
- Vd ([1]; Vss): 12.9 L/kg
- Vd ([1]; Vz): 43.6 L/kg
- concentration at 78 week ([2]; human, CSF, oral, 150 mg BID, Minimum–maximum 3-SPA concentration in CSF): 112 to 232 nM
- Median 3-SPA concentration in CSF [2]: 19.8 ng/ml and 128.6 nM
- Aβ42 oligomer species not inhibited ([4]; 1000:1, after 4 h incubation): dimers, trimers, and pentamers
- Aβ42 oligomer species not inhibited ([4]; 1000:1, after 24 h incubation): pentamers
- Brain/plasma AUC ratio (brain penetration) [5]: 25.3%
- Concentration of 3-SPA in CSF, median ([6]; all patients): 1.7 ng/ml and 10.8 nM
- Concentration of 3-SPA in CSF, median ([6]; female): 1.6 ng/ml and 10.4 nM
- Concentration of 3-SPA in CSF, minimum–maximum ([6]; female): 0.6–4.3 ng/ml and 4.2–27.7 nM
- Concentration of 3-SPA in CSF, mean ± SD ([6]; female (N 37)): 1.7 ± 0.7 ng/ml and 11.2 ± 4.4 nM
- Concentration of 3-SPA in CSF, median ([6]; male): 1.7 ng/ml and 11.1 nM
- Concentration of 3-SPA in CSF, minimum–maximum ([6]; male): 0.8–3.8 ng/ml and 5.5–24.7 nM
- Concentration of 3-SPA in CSF, mean ± SD ([6]; male (N 27)): 1.9 ± 0.6 ng/ml and 12.5 ± 4.1 nM
Structure (SMILES): O=C(O)CCS(=O)(=O)O [3-SPA, 3-sulfopropanoic acid]
- Sustained 3-SPA levels (plasma AUC) ([3]; at 2000 mg/kg ALZ-801 NOAEL, 28-day rat study): 180 millimolar (AUC in h × nM)
- Inhibition of Aβ42 oligomer formation (in words) [4]: Near complete prevention of formation of Aβ42 oligomers except for pentamers

Structure (SMILES): CC(C)[C@H](N)C(=O)NCCCS(=O)(=O)O [ALZ-801]
- NOAEL ([3]; 1-month (28-day) rat study): 2000 mg/kg
- NOAEL ([3]; 6-month rat study): 1500 mg/kg
- Improvement in brain penetration ([7]; PK/PD projections using 14C tramiprosate): ~ 30%

- Inhibition of Aβ42 oligomer formation (in words) [4]: complete inhibition
Structure (SMILES): NCCCS(=O)(=O)O [Tramiprosate, reference compound]
- Estimated mean concentration in the brain [8]: ~ 130 nM
- Cases of ARIA-E in brain MRI safety analyses [9]: no cases
- Steady-state brain penetration [7]: approximately 40%
